Test [1] deals with CCRF-CEM. As to the kind of experiment: Cytotoxicity against human CEM cells after 72 hrs by MTT assay. The format is functional, cell-based. The method in brief: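 Cells seeded at 8 × 10^3 per well and preincubated 18 h at 37 °C, 5% CO2. Leukemia lines were in RPMI-1640 and adherent lines in DMEM, each with 10% FBS plus penicillin/streptomycin. Medium replaced with compound at varying concentrations, in triplicate, for 72 h.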

Test [2] concerns CCRF-CEM. Put plainly: Cytotoxicity against human multidrug-resistant CEM/VBL100 cells after 72 hrs by MTT assay. The format is functional, cell-based. The method in brief:
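CEMVbl-100 (vinblastine-selected, P-gp-overexpressing) cells maintained in RPMI-1640 containing 100 ng/mL vinblastine. Seeded at 8 × 10^3 per well, preincubated 18 h, then exposed in triplicate to varying concentrations for 72 h. Viability read by MTT. IC50 taken as mean ± SEM of three separate experiments.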

In test [3] the test system is HeLa. As to the kind of experiment: Cell cycle arrest in human HeLa cells assessed as accumulation at G2/M phase after 24 hrs by propidium iodide staining-based flow cytometric analysis. The format is functional. The method in brief:
(§1)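 HeLa cells (5 × 10^5) exposed to graded compound concentrations for 24 h, fixed in ice-cold 70% ethanol, then lysed in buffer with RNase A and 0.1% Triton X-100. DNA stained with propidium iodide and phase distribution read by flow cytometry. Mean of two independent experiments ± SEM.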

Test [4] deals with HeLa. As to the kind of experiment: Cell cycle arrest in human HeLa cells assessed as accumulation at S phase after 24 hrs by propidium iodide staining-based flow cytometric analysis. The format is functional. The method in brief:
as §1

For test [5], the system named is HeLa. As to the kind of experiment: Cell cycle arrest in human HeLa cells assessed as accumulation at G1 phase after 24 hrs by propidium iodide staining-based flow cytometric analysis. The format is functional. The method in brief:
as §1

The subject of test [6] is HeLa. Put plainly: Cell cycle arrest in human HeLa cells assessed as decrease in phosphatase cdc25c expression at 0.1 to 1 uM after 24 to 48 hrs by Western blot analysis. The format is functional, cell-based. The method in brief:
(§2)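 HeLa cells treated for the stated times (24 or 48 h), washed in cold PBS and lysed on ice for 30 min. Lysate cleared at 15000 × g, 4 °C. 10 µg protein run on SDS-PAGE and blotted to PVDF, blocked in 5% BSA. Primary antibodies 2 h at room temperature, then peroxidase secondary 60 min, ECL detection. Membranes stripped and reprobed for γ-tubulin as loading control.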

Test [7] concerns the target Cyclin-dependent kinase 1 (Homo sapiens) (UniProt P06493). Put plainly: Inhibition of cdc2 phosphorylation at Y15 in human HeLa cells at 0.1 to 1 uM after 24 to 48 hrs by Western blot analysis. The format is cell-based. An outline of the steps: as §2
The subject of test [8] is HeLa. As to the kind of experiment: Induction of mitochondrial membrane depolarization in human HeLa cells at 0.1 to 1 uM by JC-1 staining based flow cytometric analysis. The format is functional, cell-based. Conditions: TDE = time-dependent effect. An outline of the steps:
(§3)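 HeLa cells exposed for 6, 12, 24 or 48 h. Stained either with JC-1 to read mitochondrial membrane potential or with H2-DCFDA to read ROS, then analysed by flow cytometry. Mean ± SEM of three independent experiments.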

In test [9] the test system is HeLa. As to the kind of experiment: Induction of ROS production in human HeLa cells at 0.1 to 1 uM after 12 to 24 hrs by H2DCFDA staining based flow cytometric analysis. The format is functional, cell-based. The method in brief: as §3
Test [10] relates to HeLa. As to the kind of experiment: Induction of apoptosis in human HeLa cells assessed as decrease in Bcl-2 levels at 0.1 to 1 uM after 24 hrs by Western blot analysis. The format is functional, cell-based. The method in brief: as §2
Test [11] deals with HeLa. Put plainly: Induction of apoptosis in human HeLa cells assessed as decrease in Mcl-1 levels at 0.1 to 1 uM after 24 hrs by Western blot analysis. The format is functional, cell-based. The method in brief: as §2
Test [12] deals with T1, M-phase inducer phosphatase 3 (Homo sapiens) (UniProt P30307).
T1 sequence (whole entry): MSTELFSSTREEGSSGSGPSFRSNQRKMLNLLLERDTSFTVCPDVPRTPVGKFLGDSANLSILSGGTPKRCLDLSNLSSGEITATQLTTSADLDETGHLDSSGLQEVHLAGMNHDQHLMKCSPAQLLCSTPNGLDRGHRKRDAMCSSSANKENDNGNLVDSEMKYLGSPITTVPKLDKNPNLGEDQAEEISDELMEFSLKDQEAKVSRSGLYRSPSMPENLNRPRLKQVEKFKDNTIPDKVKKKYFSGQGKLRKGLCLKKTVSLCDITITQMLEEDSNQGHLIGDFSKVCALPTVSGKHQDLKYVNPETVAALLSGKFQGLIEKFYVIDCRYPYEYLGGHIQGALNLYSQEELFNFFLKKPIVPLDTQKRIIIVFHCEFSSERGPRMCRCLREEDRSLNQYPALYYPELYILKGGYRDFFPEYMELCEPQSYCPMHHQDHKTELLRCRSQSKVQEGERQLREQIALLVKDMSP
As to the kind of experiment: Inhibition of cdc25c phosphorylation in human HeLa cells at 0.1 to 1 uM after 24 to 48 hrs by Western blot analysis. The format is cell-based. An outline of the steps: as §2

The subject of test [13] is HeLa. As to the kind of experiment: Growth inhibition of human HeLa cells after 72 hrs by MTT assay. The format is functional.
A further test relates to A549. As to the kind of experiment: Growth inhibition of human A549 cells after 72 hrs by MTT assay. The format is functional. Conditions: A549, 72 h.
The next test has as its system HT-29. Put plainly: Growth inhibition of human HT-29 cells after 72 hrs by MTT assay. The format is functional. Conditions: HT-29, 72 h.
A further test deals with MDA-MB-231. As to the kind of experiment: Growth inhibition of human MDA-MB-231 cells after 72 hrs by MTT assay. The format is functional. Conditions: MDA-MB-231, 72 h.
The test system of the next test is RS4-11. As to the kind of experiment: Growth inhibition of human RS4:11 cells after 72 hrs by MTT assay. The format is functional. As to conditions: RS4-11, 72 h.
For the next test, the system named is Jurkat. Put plainly: Growth inhibition of human Jurkat cells after 72 hrs by MTT assay. The format is functional.
A further test deals with Kasumi 1. Put plainly: Growth inhibition of human Kasumi-1 cells after 72 hrs by MTT assay. As to conditions: Kasumi 1, 72 h. The format is functional.
The species entered for another test is Bos taurus. Put plainly: Inhibition of [3H]colchicine binding to bovine brain tubulin at 1 to 5 uM by DEAE-cellulose filter method relative to control.
For test [14], the system named is HeLa. Put plainly: Induction of apoptosis in human HeLa cells at 0.1 uM after 24 to 48 hrs by propidium iodide/annexin V/FITC staining-based flow cytometric analysis. The format is functional, cell-based. The method in brief:
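A549 or HeLa cells treated for 24 or 48 h. Cells harvested, double-stained with annexin-V-FITC and propidium iodide, and analysed by flow cytometry for phosphatidylserine exposure. Mean ± SEM of three independent experiments.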

Calls of active or inactive are those of the source. No cut-off for these calls is given here. Bounds are passed on as bounds.

Sequence of Cyclin-dependent kinase 1 (Homo sapiens) (P06493 whole entry, looked up): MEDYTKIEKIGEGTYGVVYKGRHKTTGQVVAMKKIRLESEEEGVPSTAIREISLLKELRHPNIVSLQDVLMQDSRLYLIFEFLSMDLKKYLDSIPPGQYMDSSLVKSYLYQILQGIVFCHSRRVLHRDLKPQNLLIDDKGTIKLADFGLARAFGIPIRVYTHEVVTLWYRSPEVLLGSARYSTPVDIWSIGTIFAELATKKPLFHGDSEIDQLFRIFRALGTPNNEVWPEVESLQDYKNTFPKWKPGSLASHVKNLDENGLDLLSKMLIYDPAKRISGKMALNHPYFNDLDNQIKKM

Take `CCn1ccc2c3c(=O)cc(-c4ccc5c(c4)OCO5)[nH]c3ccc21`: the IC50 with CCRF-CEM [1] was 27.8 nM; in the test on CCRF-CEM [2] it was 3.7 nM. In addition, the outcome in the test with HeLa [3], with HeLa [4], in the test with HeLa [5], in the test on HeLa [6], with HeLa [9] and in the test on HeLa [10] was Active. For the same compound, the outcome with HeLa [11] was Active. Besides, the inhibition entry in test [7] and in test [12] was “Active” in each case. Further, the Activity result in the test with HeLa [8] is “Tde”.

For the compound `CCn1ccc2c3c(=O)cc(-c4ccc5c(c4)CCCC5)[nH]c3ccc21`, the outcome in the test on HeLa [3], with HeLa [4] and with HeLa [5] was Active.

Turning to `CCn1ccc2cc3c(=O)cc(-c4ccccc4)[nH]c3cc21`, the concentration for 50% growth inhibition (GI50) with HeLa [13] was determined as 49 nM; in the test with A549, 7.1 nM; in the test with HT-29, 16 nM; in the test on MDA-MB-231, 641 nM; in the test with RS4-11, 13 nM; in the test on Jurkat, 27 nM. For the same compound, in the test on Kasumi 1, the 50% growth inhibitory concentration (GI50) was found to be 30 nM. This compound also registered an inhibition in the test filed under Bos taurus of 24%.

Turning to `CC[C@]1(O)C[C@@H]2CN(CCc3c([nH]c4ccccc34)[C@@](C(=O)OC)(c3cc4c(cc3OC)N(C)[C@H]3[C@@](O)(C(=O)OC)[C@H](OC(C)=O)[C@]5(CC)C=CCN6CC[C@]43[C@@H]65)C2)C1` [VINBLASTINE], the half-maximal inhibitory concentration (IC50) in the test with CCRF-CEM [1] is 1.5 nM; in the test with CCRF-CEM [2], 285 nM.

Turning to `CCn1ccc2ccc3[nH]c(-c4ccccc4)cc(=O)c3c21`, the 50% growth inhibitory concentration (GI50) came out at 49 nM in the test on HeLa [13]; 7.1 nM in the test with A549; 16 nM in the test with HT-29; 641 nM with MDA-MB-231; 13 nM in the test with RS4-11; 27 nM in the test with Jurkat. Besides, in the test with Kasumi 1, growth was halved (GI50) at 30 nM. For the same compound, the inhibition in the test filed under Bos taurus was 24%.

For the compound `CCn1ccc2ccc3c(=O)cc(-c4ccccc4)[nH]c3c21`, the GI50 is 5920 nM in the test with HeLa [13]; 9590 nM in the test with A549; above 10000 nM with HT-29; above 10000 nM in the test on MDA-MB-231; above 10000 nM in the test with RS4-11; above 10000 nM in the test on Jurkat. Besides, in the test on Kasumi 1, the GI50 was above 10000 nM.

On to `CCCCCCCCCCCCCCCCCCn1ccc2c3c(=O)cc(C)[nH]c3ccc21`, for which the 50% growth inhibitory concentration (GI50) in the test with HeLa [13] is 2380 nM; in the test with A549, 3400 nM; in the test with HT-29, above 10000 nM; with MDA-MB-231, above 10000 nM; in the test with RS4-11, above 10000 nM; with Jurkat it was above 10000 nM. This compound gave a GI50 in the test on Kasumi 1 above 10000 nM.

In the case of `O=C1C=C(c2ccccc2)Nc2cccc3ccn1c23`, the 50% growth inhibitory concentration (GI50) in the test on HeLa [13], in the test on A549, in the test with HT-29, in the test with MDA-MB-231, in the test with RS4-11 and in the test with Jurkat was above 10000 nM each time. The same compound came in with a GI50 in the test on Kasumi 1 above 10000 nM.

For `COc1ccc(/C=C\c2cc(OC)c(OC)c(OC)c2)cc1O`, the result with HeLa [14] was Active.

With `CCn1ccc2c3c(=O)cc(-c4cccc5ccccc45)[nH]c3ccc21`, the IC50 worked out at 29.8 nM in the test on CCRF-CEM [1] and 2.3 nM in the test with CCRF-CEM [2]. Further, the outcome in the test on HeLa [3], in the test with HeLa [4] and in the test on HeLa [5] was Active.

As for `CCn1ccc2c3c(=O)cc(-c4ccc5ccccc5c4)[nH]c3ccc21`, the GI50 in the test on HeLa [13] came to 714 nM; in the test with A549, 744 nM; in the test with HT-29, 376 nM; with MDA-MB-231, 465 nM; in the test on RS4-11, 22 nM; in the test on Jurkat it was 32 nM. This compound also showed a GI50 in the test on Kasumi 1 of 396 nM.

On to `CCCCCCCCCCCCCCCCCCn1ccc2c3c(=O)cc(-c4ccccc4)[nH]c3ccc21`, for which the 50% growth inhibitory concentration (GI50) is 8350 nM in the test on HeLa [13]; 820 nM in the test on A549; above 10000 nM in the test on HT-29; 5360 nM in the test on MDA-MB-231; above 10000 nM in the test on RS4-11; above 10000 nM with Jurkat. This compound showed a 50% growth inhibitory concentration (GI50) in the test with Kasumi 1 above 10000 nM.

Values taken from ChEMBL document CHEMBL4138208, “Targeting tubulin polymerization by novel 7-aryl-pyrroloquinolinones: Synthesis, biological activity and SARs” (Eur J Med Chem, 2018).
